# Assay results of several laboratories.
# PKN1: Serine/threonine-protein kinase N1 (PKN1, Homo sapiens, UniProt Q16512)
# CA9: Carbonic anhydrase 9 (CA9, Homo sapiens, UniProt Q16790)
# HDAC9: Histone deacetylase 9 (HDAC9, Homo sapiens, UniProt Q9UKV0)
# PRSS1: Serine protease 1 (PRSS1, Bos taurus, UniProt P00760)
# MMP9: Matrix metalloproteinase-9 (MMP9, Homo sapiens, UniProt P14780)
# PDE4C: 3',5'-cyclic-AMP phosphodiesterase 4C (PDE4C, Homo sapiens, UniProt Q08493)
# PADI4: Protein-arginine deiminase type-4 (PADI4, Homo sapiens, UniProt Q9UM07)
SMILES,target,test,conditions,IC50 [nM]
CC(C)c1nc(CN(C)C(=O)N[C@@H](CCN2CCOCC2)C(=O)N[C@H](CC[C@H](Cc2ccccc2)NC(=O)OCc2cncs2)Cc2ccccc2)cs1,"Solute carrier family 22 member 7 (SLC22A7, Homo sapiens, UniProt Q9Y694)","transporter uptake, inhibitor",,> 100000
N#C/C(=C\c1ccc(-c2cc(Cl)ccc2Cl)o1)C(=O)Nc1cccc2ncccc12,"NAD-dependent protein deacylase sirtuin-5, mitochondrial (SIRT5, Homo sapiens, UniProt Q9NXA8)","enzyme activity, inhibitor, HPLC",,> 100000
COc1cc2c(c(OC)c1OC)-c1c(cc3c(c1OC)OCO3)C[C@H](C)[C@](C)(O)[C@H]2OC(=O)c1ccccc1,"Cytochrome P450 3A5 (CYP3A5, Homo sapiens, UniProt P20815)","enzyme activity, inhibitor","15 min, pH 7.4",370
COCCOc1ccc2c(c1)ncn2-c1ccc2cccc(N3CCC(N)CC3)c2n1,PKN1,"enzyme activity, inhibitor",,36
NS(=O)(=O)c1cc(C(=O)N2CCCCC2C(=O)Nc2cc(Cl)ccc2Cl)ccc1F (stereo not drawn),CA9,"enzyme activity, inhibitor",,30.2
Nc1ccc(-c2ccncc2)cc1NC(=O)N1CCCC1,HDAC9,"enzyme activity, inhibitor",,> 33300
COc1cc(/C=N/n2c(C)nc3ccc(C)cc3c2=O)ccc1OCc1ccccc1,PRSS1,"enzyme activity, inhibitor",,108000
Cc1ccc(C(=O)NCCC(=O)NCc2cc(S(N)(=O)=O)ccc2F)c(O)c1,CA9,"enzyme activity, inhibitor",,1660
O=C(O)c1ccc(-c2c[nH]c3ncc(-c4ccccc4)cc23)cc1C1CCCC1,PKN1,"enzyme activity, inhibitor",,220
Cc1nc2ccc(Cl)cc2c(=O)n1NC(=O)CCl,PRSS1,"enzyme activity, inhibitor",,97900
Cc1cnc(-c2ccc(-c3ccc(NC(=O)Nc4c(F)cc(F)cc4F)cc3F)c3c2C(=O)NC3)[nH]1,"Tyrosine-protein kinase HCK (HCK, Homo sapiens, UniProt P08631)","enzyme activity, inhibitor",,2.5
COc1ccc(S(=O)(=O)N2Cc3cc(O)c(O)cc3CC2C(=O)NO)cc1 (stereo not drawn),MMP9,"enzyme activity, inhibitor",,> 1000
Cc1cc(C(=O)N2CCN(Cc3nc(-c4ccc(Cl)cc4)no3)CC2)ccc1S(N)(=O)=O,CA9,"enzyme activity, inhibitor",,81
COc1cc(NCC(=O)Nn2c(C)nc3ccc(Cl)cc3c2=O)cc(OC)c1OC,PRSS1,"enzyme activity, inhibitor",,54300
CN1CCN(Cc2ccc(-c3cnc4[nH]cc(-c5ccc6[nH]ccc6c5)c4c3)cc2)CC1,PKN1,"enzyme activity, inhibitor",,178
COc1ccc(-c2nsc(NC(=O)[C@@H]3C[C@H]3C)c2C)cc1,"Metabotropic glutamate receptor 4 (GRM4, Homo sapiens, UniProt Q14833)","calcium signal, antagonist",,> 12500
COc1ccc(C2=NN(C3CCCCCC3)C(=O)[C@@H]3CC=CC[C@H]23)cc1-c1ccc(C(=O)NCC(N)=O)cc1 (relative stereo),PDE4C,"enzyme activity, inhibitor",,1000
COc1ccc(C(=O)N2CCCC(C(=O)Nc3cc(S(N)(=O)=O)ccc3O)C2)c2ccccc12 (stereo not drawn),CA9,"enzyme activity, inhibitor",,2610
Cc1nc2ccccc2c(=O)n1NC(=O)CSc1nc2ccccc2c(=O)n1-c1ccccc1,PRSS1,"enzyme activity, inhibitor",,3730
CCS(=O)(=O)c1cccc(-c2cc(C(=O)NC3CCN(C)CC3)c(C)c3[nH]c4ncc(C)cc4c23)c1,PKN1,"enzyme activity, inhibitor",,86
COc1cc(/C=N/n2c(C)nc3ccc(Br)cc3c2=O)ccc1OCc1ccc(Cl)cc1,PRSS1,"enzyme activity, inhibitor",,47800
Cn1ncc(Cl)c1-c1cc(C(=O)N[C@H](CN)Cc2ccc(F)c(F)c2)oc1Cl,PKN1,"enzyme activity, inhibitor",,19
CCNC(=O)[C@H](CCCNC(=N)CF)NC(=O)c1ccccc1,PADI4,"enzyme activity, inhibitor",,24300
CC(C)C(=O)Nc1ccc(C(=O)N2CCC(C(=O)Nc3ccc(S(N)(=O)=O)cc3)CC2)cc1,CA9,"enzyme activity, inhibitor",,37.2
CCOCc1nc(O)c(-c2nnc(Cc3ccc(Cl)cn3)o2)c(O)c1-c1c(OC)cccc1OC,"Beta-1 adrenergic receptor (ADRB1, Homo sapiens, UniProt P08588)","ligand displacement, radioligand",,> 30000
CNC(=O)c1ccc(NC(=O)CN(Cc2ccc(Cl)cc2)C(=O)c2ccc(S(N)(=O)=O)c(C)c2)c(F)c1,CA9,"enzyme activity, inhibitor",,28.8
CC(C)C[C@H](CC(=O)NO)C(=O)N[C@@H](Cc1ccccc1)C(=O)NCCN1CCOCC1,MMP9,"enzyme activity, inhibitor, fluorescence",,3
O=C(Nc1ccncc1)c1cc2ccccc2o1,"Amine oxidase [flavin-containing] B (MAOB, Homo sapiens, UniProt P27338)","enzyme activity, inhibitor, fluorescence",,6900
COc1ccc([C@@H]2CN(C(=O)[C@@H](O)CO)C[C@@]2(C)[C@@H](C)O)cc1OC1CN(c2ccc(C)cn2)C1,PDE4C,"enzyme activity, inhibitor",,2.4
CCCC[C@H](NC(=O)C1CN(C)C1)c1ncc(-c2cc3ccccc3nc2OC)[nH]1,HDAC9,"enzyme activity, inhibitor",,> 30000
CN1CCN(c2ccc(Nc3ncc4cc(C#N)c(=O)n(C5CCCC5)c4n3)cc2)CC1,"Ribosomal protein S6 kinase alpha-6 (RPS6KA6, Homo sapiens, UniProt Q9UK32)","enzyme activity, inhibitor",,101
NS(=O)(=O)c1ccc(NC2=NC(=O)/C(=C\c3ccc(C(=O)O)cc3)S2)cc1,CA9,"enzyme activity, inhibitor",,122
NS(=O)(=O)c1ccc(NC2=NC(=O)C(CC(=O)Nc3ccc(Br)cc3)S2)cc1 (stereo not drawn),CA9,"enzyme activity, inhibitor",,52
CC1(COc2ccc3c(c2)ncn3-c2ccc3cccc(N4CCC(N)CC4)c3n2)COC1,PKN1,"enzyme activity, inhibitor",,22
CCn1c(-c2nc3ccc(C(=O)N4CCCC(N)C4)cc3n2C)cc2ccccc21 (stereo not drawn),PADI4,"ligand displacement, FP",,> 100000
C[C@@H](N)[C@H]1CC[C@H](C(=O)Nc2ccncc2)CC1,PKN1,"enzyme activity, inhibitor",,743
O=c1c(O)c(-c2ccc(O)c(O)c2)oc2cc(O)cc(O)c12,"Sulfotransferase 1A1 (SULT1A1, Homo sapiens, UniProt P50225, R213H)","enzyme activity, inhibitor",,232
CC1Cc2cc(-c3cn(C)nn3)ccc2N1Cc1ccoc1C(=O)Nc1ccc(S(N)(=O)=O)cc1 (stereo not drawn),CA9,"enzyme activity, inhibitor",,132
NS(=O)(=O)c1ccc(Nc2nc(OCC3CCCCC3)c3[nH]cnc3n2)cc1,PKN1,"enzyme activity, inhibitor",,828
